Published values pooled from the literature.
Each line is one published result; the experiments were not run side by side.
PKN1: Serine/threonine-protein kinase N1 (PKN1, Homo sapiens, UniProt Q16512)
HRH1: Histamine H1 receptor (HRH1, Homo sapiens, UniProt P35367)
MAOB: Amine oxidase [flavin-containing] B (MAOB, Homo sapiens, UniProt P27338)
CA9: Carbonic anhydrase 9 (CA9, Homo sapiens, UniProt Q16790)
PADI4: Protein-arginine deiminase type-4 (PADI4, Homo sapiens, UniProt Q9UM07)

`Cl.Cl.c1cc(-c2cnn3cc(-c4ccc(OCCN5CCCCC5)cc4)cnc23)ccn1` gave an activity vs control of 32% (PKN1; enzyme activity, inhibitor; 1 µM).
For `CN(C)CCOC1c2ccccc2C=Cc2ccccc21`, the koff was 0.00015 s⁻¹ (HRH1; binding).
For `Cc1cc([N+](=O)[O-])ccc1NC(=O)c1ccccc1`, the inhibition was 7% (MAOB; enzyme activity, inhibitor; 1 µM, 20 min).
The kon of `CN1CCN(C2c3ccccc3CCc3ccccc32)CC1` is reported as 567000 M⁻¹ s⁻¹ (HRH1; binding).
With `CCOC(=O)C1CSc2[nH]c(=O)sc2C1c1cn(-c2ccccc2)nc1-c1ccc(C)cc1` (stereo not drawn) the inhibition was 76.9% (CA9; enzyme activity, inhibitor; 10 µM).
`CC(C)(C)n1nnc([C@H](CCCNC(=N)CCl)NC(=O)c2ccc(-c3ccccc3)cc2)n1` gave a kinact/KI of 102 M⁻¹ s⁻¹ (PADI4; enzyme activity, inhibitor).
The inhibition of `Cc1ccc(C(=O)Nc2ccc([N+](=O)[O-])cc2C(F)(F)F)cc1` is reported as 69% (MAOB; enzyme activity, inhibitor; 1 µM, 20 min).
`O=C(c1ccc(Cl)cc1)N(Cc1ccccc1)C1CCCCC1` gave an inhibition of 7.1% (Muscarinic acetylcholine receptor M4 (CHRM4, Homo sapiens, UniProt P08173); cell-free assay; 10 µM).
`C=CC(=O)Nc1cc(N2CCN(CC)CC2)ccc1Nc1cc(N(C)C(=O)Nc2c(Cl)c(OC)cc(OC)c2Cl)ncn1` has an activity vs control of 103% (PKN1; enzyme activity, inhibitor; 1 µM).
The inhibition of `CCOC(=O)C1CSc2[nH]c(=O)sc2C1c1cn(-c2ccccc2)nc1-c1ccc(Br)cc1` (stereo not drawn) is reported as 80.5% (CA9; enzyme activity, inhibitor; 10 µM).
`N=C(CF)NCCC[C@H](NC(=O)c1ccc(-c2ccccc2)cc1)c1nn[nH]n1` gave a kinact/KI of 3.5 M⁻¹ s⁻¹ (PADI4; enzyme activity, inhibitor).
`Cc1cc([N+](=O)[O-])ccc1NC(=O)c1ccc2c(c1)OCO2` has an inhibition of 24% (MAOB; enzyme activity, inhibitor; 1 µM, 20 min).
`O=C1NC(=S)C(=Cc2cn(-c3ccccc3)nc2-c2ccc(Br)cc2)S1` has an inhibition of 12% (CA9; enzyme activity, inhibitor; 10 nM).
With `CN(C)c1ccc(-c2nc3ncc(Cl)c(N4CCN(CC(=O)Nc5nccs5)CC4)c3[nH]2)cc1` the activity vs control was 32% (PKN1; enzyme activity, inhibitor; 1 µM).
The kon of `CN1CCC(=C2c3ccccc3CCc3ccccc32)CC1` is reported as 1.33e+06 M⁻¹ s⁻¹ (HRH1; binding).
`O=C(Nc1ccc([N+](=O)[O-])cc1Cl)c1ccc2c(c1)OCO2` gave an inhibition of 62% (MAOB; enzyme activity, inhibitor; 1 µM, 20 min).
For `CO[C@H]1C[C@@H]2CC[C@@H](C)[C@@](O)(O2)C(=O)C(=O)N2CCCC[C@H]2C(=O)O[C@H]([C@H](C)C[C@@H]2CC[C@@H](OP(C)(C)=O)[C@H](OC)C2)CC(=O)[C@H](C)/C=C(\C)[C@@H](O)[C@@H](OC)C(=O)[C@H](C)C[C@H](C)/C=C/C=C/C=C/1C`, the activity vs control was 104% (PKN1; enzyme activity, inhibitor; 1 µM).
For `COc1cc([N+](=O)[O-])ccc1NC(=O)c1ccccc1O`, the inhibition was 7% (MAOB; enzyme activity, inhibitor; 1 µM, 20 min).
`CCOC(=O)C1CSc2[nH]c(=O)sc2C1c1cn(-c2ccccc2)nc1-c1ccccc1` (stereo not drawn) gave an inhibition of 29% (CA9; enzyme activity, inhibitor; 0.1 µM).
`O=C(Nc1ccc(N2C(=O)c3ccccc3C2=O)c(Cl)c1)c1ncccc1O` has an Emax of 106% (Metabotropic glutamate receptor 1 (GRM1, Homo sapiens, UniProt Q13255); calcium signal, positive allosteric modulator; T-REx-293).
`CC(C)(O)[C@H]1CC[C@H](Nc2ccc3ncc(-c4cccc(C(F)(F)F)c4)n3n2)CC1` has a remaining activity of 80.6% (Receptor-interacting serine/threonine-protein kinase 3 (RIPK3, Homo sapiens, UniProt Q9Y572); enzyme activity, inhibitor; 1 µM).
`N=C(CF)NCCC[C@H](NC(=O)c1ccccc1)c1nn[nH]n1` has a kinact/KI of 67.5 M⁻¹ s⁻¹ (PADI4; enzyme activity, inhibitor).
`O=C(Nc1ccc([N+](=O)[O-])cc1)c1cc(Cl)ccc1O` has an inhibition of 66% (MAOB; enzyme activity, inhibitor; 1 µM, 20 min).
With `CC(C)(C)n1nnc([C@H](CCCNC(=N)CF)NC(=O)c2ccccc2)n1` the kinact/KI was 4.33 M⁻¹ s⁻¹ (PADI4; enzyme activity, inhibitor).
`O=C(Nc1ccccc1)c1cc(Cl)ccc1O` gave an inhibition of 44% (MAOB; enzyme activity, inhibitor; 1 µM, 20 min).
With `Cn1cc(-c2cc3c(N4CCN(c5ncc([C@@](C)(N)c6ccc(F)cc6)cn5)CC4)ncnn3c2)cn1` the activity vs control was 87% (PKN1; enzyme activity, inhibitor; 1 µM).
`CN1CCC(C2c3ccccc3CCc3ccccc32)CC1` has a kon of 717000 M⁻¹ s⁻¹ (HRH1; binding).
The activity vs control of `CC(=O)Nc1cccc(-n2c(=O)n(C3CC3)c(=O)c3c(Nc4ccc(I)cc4F)n(C)c(=O)c(C)c32)c1` is reported as 97% (PKN1; enzyme activity, inhibitor; 1 µM).
`N=C(N)NCCC[C@H](NC(=O)[C@H](Cc1ccccc1)NC(=O)[C@@H](N)Cc1c[nH]cn1)C(=O)N[C@@H](Cc1c[nH]c2ccccc12)C(=O)O` has an Emax of 85% (Melanocortin receptor 5 (Mus musculus, UniProt P41149); cAMP, agonist; HEK293).
`N#CC1CSc2[nH]c(=O)sc2C1c1cn(-c2ccccc2)nc1-c1ccc(Br)cc1` (stereo not drawn) has an inhibition of 74.5% (CA9; enzyme activity, inhibitor; 1 µM).
With `O=[N+]([O-])c1ccc(O[C@H]2O[C@H](CO)[C@@H](O)[C@H](O)[C@@H]2O)cc1` the Km was 390 µM (Beta-mannosidase (Bacteroides thetaiotaomicron, UniProt Q8AAK6); enzyme activity, substrate, absorbance; pH 5.6).
`C[C@@H]1CN(CC(=O)Nc2ccc3c(c2)Cc2cccc(-c4cc(=O)cc(N5CCOCC5)o4)c2S3)C[C@H](C)O1` has an activity vs control of 79% (PKN1; enzyme activity, inhibitor; 1 µM).
With `O=C(Nc1ccc(OC(F)(F)F)cc1)c1ccccc1` the inhibition was 29% (MAOB; enzyme activity, inhibitor; 1 µM, 20 min).
The activity vs control of `Cc1ccc2c(=O)c3ccccc3n(CCCN)c2c1C.O=C(O)/C=C\C(=O)O` is reported as 64% (PKN1; enzyme activity, inhibitor; 1 µM).
With `Cc1ccc(-c2nn(-c3ccccc3)cc2C2c3sc(=O)[nH]c3SC3C(=O)N(c4ccccc4)C(=O)C32)cc1` (stereo not drawn) the inhibition was 63.2% (CA9; enzyme activity, inhibitor; 1 µM).
With `CCC(=O)NCC[C@@H]1CCc2cc(O)c3c(c21)CCO3` the Km was 19.2 µM (Sulfotransferase 1A1 (SULT1A1, Homo sapiens, UniProt P50225); enzyme activity, substrate; pH 7).
